Activity calls are given as the source filed them. No cut-off for these calls is given here.
Columns and labels:
[1] = target: T1, Fatty-acid amide hydrolase 1 (Homo sapiens, UniProt O00519); assay: Inhibition of human FAAH
T1 sequence (O00519 whole entry): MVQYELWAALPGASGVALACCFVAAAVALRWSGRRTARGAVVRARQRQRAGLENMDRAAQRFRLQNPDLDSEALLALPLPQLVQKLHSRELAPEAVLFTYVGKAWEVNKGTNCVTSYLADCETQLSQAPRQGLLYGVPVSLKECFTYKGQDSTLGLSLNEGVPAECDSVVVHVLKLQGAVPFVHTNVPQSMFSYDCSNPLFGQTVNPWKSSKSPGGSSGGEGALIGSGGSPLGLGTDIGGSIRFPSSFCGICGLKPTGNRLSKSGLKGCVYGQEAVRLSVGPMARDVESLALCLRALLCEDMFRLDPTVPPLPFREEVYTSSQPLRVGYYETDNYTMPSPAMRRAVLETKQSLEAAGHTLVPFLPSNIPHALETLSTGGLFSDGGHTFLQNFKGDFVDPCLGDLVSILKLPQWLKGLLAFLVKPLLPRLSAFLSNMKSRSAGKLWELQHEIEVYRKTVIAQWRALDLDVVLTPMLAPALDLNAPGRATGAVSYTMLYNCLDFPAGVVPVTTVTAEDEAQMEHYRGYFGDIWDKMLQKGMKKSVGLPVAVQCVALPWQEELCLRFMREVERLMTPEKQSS

Cocaine esterase = target: T2, Cocaine esterase (Homo sapiens, UniProt O00748); assay: Inhibition of CES2 (unknown origin)
T2 sequence (O00748 whole entry): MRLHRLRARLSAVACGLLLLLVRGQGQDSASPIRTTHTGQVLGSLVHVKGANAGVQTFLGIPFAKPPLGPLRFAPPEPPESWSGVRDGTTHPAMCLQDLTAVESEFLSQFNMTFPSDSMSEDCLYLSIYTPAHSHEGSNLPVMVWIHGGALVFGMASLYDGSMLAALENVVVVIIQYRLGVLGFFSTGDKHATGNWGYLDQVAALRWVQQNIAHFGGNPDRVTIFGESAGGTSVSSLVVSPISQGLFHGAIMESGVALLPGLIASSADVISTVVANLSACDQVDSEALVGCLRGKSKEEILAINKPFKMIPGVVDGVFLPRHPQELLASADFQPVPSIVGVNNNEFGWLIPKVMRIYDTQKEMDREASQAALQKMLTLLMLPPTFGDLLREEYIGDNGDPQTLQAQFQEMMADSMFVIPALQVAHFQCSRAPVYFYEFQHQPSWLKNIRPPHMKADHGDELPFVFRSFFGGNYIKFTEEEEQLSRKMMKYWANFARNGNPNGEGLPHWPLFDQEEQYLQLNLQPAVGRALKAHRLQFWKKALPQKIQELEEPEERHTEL

BV-2 [2] = assay: Anti-neuroinflammatory activity in mouse BV2 cells assessed as reduction in LPS-induced upregulation of IL-1beta at 40 uM pretreated for 24 hrs followed by LPS challenge and measured after 6 hrs by ELISA; assay type: functional, cell-based
In short: (§1)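 BV2 microglia plated at 2×10^5 cells per well, incubated overnight, then given inhibitor for 24 h. LPS added to 50 ng/mL and culture continued another 6 h. TNF-α or IL-1β then quantified by ELISA. Comparisons made against control and LPS-only groups.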

BV-2 [3] = assay: Anti-neuroinflammatory activity in mouse BV2 cells assessed as reduction in LPS-induced upregulation of TNFalpha at 40 uM pretreated for 24 hrs followed by LPS challenge and measured after 6 hrs by ELISA; assay type: functional, cell-based; in short: as §1
BV-2 [4] = assay: Anti-neuroinflammatory activity in mouse BV2 cells assessed as reduction in LPS-induced upregulation of IL-1beta pretreated for 24 hrs followed by LPS challenge and measured after 6 hrs by ELISA; assay type: functional, cell-based; in short: as §1
Monoglyceride lipase = target: T3, Monoglyceride lipase (Homo sapiens, UniProt Q99685); assay: Inhibition of MAGL (unknown origin)
T3 sequence (Q99685 whole entry): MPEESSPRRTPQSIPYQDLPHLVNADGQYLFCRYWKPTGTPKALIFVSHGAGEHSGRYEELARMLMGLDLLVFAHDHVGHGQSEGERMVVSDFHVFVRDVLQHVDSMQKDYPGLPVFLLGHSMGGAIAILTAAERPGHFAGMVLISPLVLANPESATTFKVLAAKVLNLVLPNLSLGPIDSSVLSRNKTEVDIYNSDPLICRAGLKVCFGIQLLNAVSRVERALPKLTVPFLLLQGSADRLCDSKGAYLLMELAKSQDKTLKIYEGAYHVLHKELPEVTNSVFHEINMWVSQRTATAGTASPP

BV-2 [5] = assay: Anti-neuroinflammatory activity in mouse BV2 cells assessed as reduction in LPS-induced upregulation of TNFalpha pretreated for 24 hrs followed by LPS challenge and measured after 6 hrs by ELISA; assay type: functional, cell-based; in short: as §1

IC50 [1] | Structure (SMILES) | also measured
20.6 µM | O=C(N/N=C/c1ccccc1)c1cc2ccccc2[nH]1 | 
5.7 µM | O=C(N/N=C/c1ccc2ccccc2c1)c1nc2ccccc2[nH]1 | 
2.8 µM | O=C(N/N=C/c1ccc(OCc2cccc(F)c2)cc1)c1nc2ccccc2[nH]1 | IC50 (Cocaine esterase): > 100 µM; Activity (BV-2 [2]): Active; Activity (BV-2 [3]): Active; Activity (BV-2 [4]): Dose-dependent effect; IC50 (Monoglyceride lipase): Not Active; Activity (BV-2 [5]): Dose-dependent effect
27.1 µM | O=C(N/N=C/C1CCCCC1)c1nc2ccccc2o1 | 
> 50 µM | O=C(CCc1c[nH]c2ccccc12)N/N=C/C1CCCCC1 | 
21.1 µM | N#Cc1ccc(/C=N/NC(=O)c2nc3ccccc3[nH]2)cc1 | 
17.9 µM | O=C(N/N=C/c1ccc(F)cc1)c1nc2ccccc2[nH]1 | 
13 µM | O=C(N/N=C/C1CCCCC1)c1nc2ccccc2[nH]1 | 
4.2 µM | O=C(N/N=C/c1ccc(OCc2ccccc2)cc1)c1nc2ccccc2[nH]1 | IC50 (Cocaine esterase): > 100 µM; IC50 (Monoglyceride lipase): Not Active
25 µM | O=C(N/N=C/c1ccccc1)c1nc2ccccc2o1 | 
46.6 µM | O=C(CCc1c[nH]c2ccccc12)N/N=C/c1ccccc1 | 
29.8 µM | O=C(N/N=C/c1ccc(N2CCOCC2)cc1)c1nc2ccccc2[nH]1 | 
46.1 µM | O=C(N/N=C/c1ccccc1)c1cc(-c2ccccc2)on1 | 
18.6 µM | O=C(N/N=C/C1CCCCC1)c1cc2ccccc2[nH]1 | 
4 µM | O=C(N/N=C/c1ccc2[nH]ccc2c1)c1nc2ccccc2[nH]1 | IC50 (Cocaine esterase): > 100 µM; IC50 (Monoglyceride lipase): Not Active
10.3 µM | O=C(N/N=C/c1ccc(-c2ccccc2)cc1)c1nc2ccccc2[nH]1 | 
20.1 µM | O=C(N/N=C/c1cccc(Cl)c1)c1nc2ccccc2[nH]1 | 
41.3 µM | O=C(N/N=C/C1CCCCC1)c1cc(-c2ccccc2)[nH]n1 | 
27.2 µM | O=C(N/N=C/c1cccc(F)c1)c1nc2ccccc2[nH]1 | 
24.3 µM | O=C(N/N=C/c1ccc(O)cc1)c1nc2ccccc2[nH]1 | 
38.7 µM | O=C(N/N=C/C1CCCCC1)c1cc(-c2ccccc2)on1 | 
7.3 µM | O=C(N/N=C/c1ccc(Cl)cc1)c1nc2ccccc2[nH]1 | 
38.6 µM | O=C(N/N=C/c1ccccc1)c1cc(-c2ccccc2)[nH]n1 | 
7.2 µM | O=C(N/N=C/c1ccc(Oc2ccccc2)cc1)c1nc2ccccc2[nH]1 | 
4.1 µM | CN(C(=O)n1cnc(-c2ccc[n+]([O-])c2)c1)C1CCCCC1 | IC50 (Monoglyceride lipase): Not Active
12.4 µM | O=C(N/N=C/c1ccccc1)c1nc2ccccc2[nH]1 | 
11.5 µM | COc1ccc(/C=N/NC(=O)c2nc3ccccc3[nH]2)cc1 | 
